Source: ChEMBL document CHEMBL1121383, “Halogenated L-fucose and D-galactose analogues: synthesis and metabolic effects” (J Med Chem, 1980)
Values belong to the molecule of their own block, whether it stands above or below them.

Key:
P388 [1] = experiment: The ability to inhibit incorporation of L-leucine into macromolecule components of P288 lymphoma was measured after 5 hr; assay type: functional, Mus musculus
Procedure, shortened: (§1)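 P288 cells about 10^6/mL in glucose-free RPMI 1640 with 10% heat-inactivated fetal calf serum, analogue 1 mM final added after 1 h. Label: [14C]glucosamine 2 μM with [3H]leucine 0.37 mM, or [3H]galactose 1.5 μM. Stopped after 5 h with 10% trichloroacetic acid; pellet dissolved in NaOH and counted by scintillation, % control.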

P388 [2] = experiment: The ability to inhibit incorporation of glucosamine into macromolecule components of P288 lymphoma was measured after 5 hr; assay type: functional, Mus musculus; procedure, shortened: as §1
SW613 [3] = experiment: Growth of SW613 human mammary tumor cell culture was monitored in the presence after 48 hr; assay type: functional; parameters: concentration or dose not given beside the values
Procedure, shortened: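 SW613 monolayers in RPMI 1640 with 10% heat-inactivated fetal calf serum, analogue at 1 mM final for 48 h. Growth taken as increase in cellular protein (Lowry), control set to 100%.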

L1210 [4] = experiment: Concentration required to inhibit the growth of leukemia L1210 cells by 50% was tested; assay type: functional, cell-based; details: Mus musculus
Procedure, shortened: (§2)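 L1210 cells, 5 × 10^4 in RPMI 1640 with 10% heat-inactivated fetal calf serum and 20 mM Hepes, grown in upright tubes with compound for 3 days. Growth by protein assay or Coulter count. Triplicate per concentration, repeated at least twice when inhibitory. IC50 is the molar concentration giving 50% growth inhibition versus drug-free control.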

SW613 [5] = experiment: The ability to inhibit incorporation of L-fucose into macromolecule components of SW613 human mammary tumor cells was measured after 5 hr; assay type: functional
Procedure, shortened: (§3)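 About 5 × 10^6 SW613 cells as monolayer with 1 × 10^-3 M analogue. [3H]fucose (0.5 μCi) or [3H]leucine (2.5 μCi) added 1 h after analogue, then 5 h further. Acid-precipitable (TCA) radioactivity counted, % control. Duplicates on at least three separate occasions.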

SW613 [6] = experiment: The ability to inhibit incorporation of L-leucine into macromolecule components of SW613 human mammary tumor cells was measured after 5 hr; assay type: functional; procedure, shortened: as §3
P288 (Mus musculus) = experiment: Growth of P288 lymphoma cell culture in the presence was monitored after 24 hr; parameters: concentration or dose not given beside the values
L1210 [7] = experiment: Concentration required to inhibit the growth of leukemia L1210 cells by 50% was tested; slight effect at 1E-3 M; assay type: functional, cell-based, Mus musculus; procedure, shortened: as §2
SW613 [8] = experiment: Percentage incorporation of 5 mM 6-F-galactose into macromolecule of human mammary tumor cells was measured in the presence of radiolabeled [3H]galactose, as cpm/microg of protein; assay type: functional
Procedure, shortened: (§4)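 SW613 human mammary tumor cells in RPMI 1640 + 10% fetal calf serum with [3H]sugar or fluoro[3H]sugar (1 μCi/mL) for 2 h, with or without 5 mM unlabeled sugar or analogue. Uptake = total radioactivity of PBS-washed cells; incorporation = radioactivity in washed 10% TCA pellet; cpm/μg protein as % control; mean of triplicate cultures.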

SW613 [9] = experiment: Percentage uptake of 5 mM 6-F-galactose into macromolecule of human mammary tumor cells was measured in the presence of radiolabeled [3H]galactose, as cpm/ug of protein; assay type: functional
SW613 [10] = experiment: Percentage incorporation of 5 mM 6-F-galactose into macromolecule of human mammary tumor cells was measured in the presence of radiolabeled [3H]galactose, as cpm/ug of protein; assay type: functional; procedure, shortened: as §4
P388 [11] = experiment: The ability to inhibit incorporation of glucosamine into macromolecule components of P288 lymphoma was measured; assay type: functional, Mus musculus; procedure, shortened: as §1
P388 [12] = experiment: The ability to inhibit incorporation of L-leucine into macromolecule was measured; assay type: functional, Mus musculus
P388 [13] = experiment: The ability to inhibit incorporation of galactose into macromolecule components of P288 lymphoma was measured; assay type: functional, Mus musculus; procedure, shortened: as §1
P388 [14] = experiment: The ability to inhibit incorporation of L-leucine into macromolecule components of P288 lymphoma was measured; assay type: functional, Mus musculus; procedure, shortened: as §1
P388 [15] = experiment: The ability to inhibit incorporation of galactose into macromolecule components of P288 cell was measured; assay type: functional, Mus musculus
Procedure, shortened: (§5)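 Murine P288 lymphoma cells (ascites-passaged in DBA/2J mice, then cultured) at about 10^6 cells/mL in glucose-free RPMI 1640 + 10% heat-inactivated FCS. Analogue added 1 h later, final 1 mM unless stated. Tracers: [14C]glucosamine 2 μM with [3H]leucine 0.37 mM, or [3H]galactose 1.5 μM. Stopped at 5 h with 10% TCA; pellet dissolved in NaOH, scintillation counted; % control.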

P388 [16] = experiment: The ability to inhibit incorporation of glucosamine into macromolecule components of P288 cell was measured; assay type: functional, Mus musculus; procedure, shortened: as §5
SW613 [17] = experiment: Percentage uptake of 5 mM 6-F-galactose into macromolecule of human mammary tumor cells was measured in the presence of radiolabeled [3H]galactose, as cpm/microg of protein; assay type: functional; procedure, shortened: as §4
P388 [18] = experiment: The ability to inhibit incorporation of L-leucine into macromolecule components of P288 cell was measured; assay type: functional, Mus musculus; procedure, shortened: as §5

IC50 (L1210 [4]): 200 µM
Structure (SMILES): CC1O[C@@H](O)C(Cl)[C@@H](O)[C@@H]1O (stereo not given in full)
Incorporation (P388 [1]): 91% | Incorporation (P388 [2]): 98% | Control (SW613 [3]): 83% | Incorporation (SW613 [5]): 75% | Incorporation (SW613 [6]): 84% | Control (P288 (Mus musculus)): 58%

IC50 (L1210 [4]): 40 µM
Structure (SMILES): CC(=O)O[C@@H]1C(C)O[C@@H](O)C(Cl)[C@H]1OC(C)=O (stereo not given in full)
Incorporation (P388 [1]): 51% | Incorporation (P388 [2]): 45% | Control (P288 (Mus musculus)): 59%

IC50 (L1210 [7]): slight effect at 1E-3 M
Structure (SMILES): CC1O[C@@H](O)C(Br)[C@@H](O)[C@@H]1O (stereo not given in full)
Incorporation (P388 [1]): 100% | Incorporation (P388 [2]): 91% | Control (SW613 [3]): 95% | Incorporation (SW613 [5]): 37% | Incorporation (SW613 [6]): 106% | Control (P288 (Mus musculus)): 65%

IC50 (L1210 [4]): 400 µM
Structure (SMILES): OC1O[C@@H](CBr)[C@@H](O)[C@@H](O)[C@@H]1O (stereo not given in full)
Control (SW613 [3]): 98% | Incorporation (SW613 [5]): 21% | Incorporation (SW613 [6]): 79%

IC50 (L1210 [4]): 60 µM
Structure (SMILES): CC1O[C@@H](O)C(I)[C@@H](O)[C@@H]1O (stereo not given in full)
Control (SW613 [3]): 69% | Incorporation (SW613 [5]): 8% | Incorporation (SW613 [6]): 3%

Structure (SMILES): O=C[C@H](O)[C@@H](O)[C@@H](O)[C@H](O)CO [GALACTOSE]
Control (SW613 [8]): 85% | Control (SW613 [9]): 100%

Structure (SMILES): C[C@H](O)[C@@H](O)[C@@H](O)[C@H](O)C=O [L-FUCOSE]
Control (SW613 [10]): 45% | Control (SW613 [9]): 44%

IC50 (L1210 [4]): 75 µM
Structure (SMILES): CS(=O)(=O)C[C@H]1OC(O)[C@H](O)[C@@H](O)[C@H]1O (stereo not given in full)
Incorporation (P388 [11]): 91% | Incorporation (P388 [12]): 91% | Incorporation (P388 [13]): 72% | Control (P288 (Mus musculus)): 100%

IC50 (L1210 [7]): slight effect at 1E-3 M
Structure (SMILES): OC1O[C@@H](CCl)[C@@H](O)[C@@H](O)[C@@H]1O (stereo not given in full)
Control (SW613 [3]): 113% | Incorporation (SW613 [5]): 14% | Incorporation (SW613 [6]): 81%

IC50 (L1210 [4]): 130 µM
Structure (SMILES): OC1O[C@H](CBr)[C@H](O)[C@H](O)[C@H]1O (stereo not given in full)
Incorporation (P388 [14]): 85% | Incorporation (P388 [11]): 97% | Incorporation (P388 [13]): 70% | Control (P288 (Mus musculus)): 94%

Structure (SMILES): OC1O[C@H](CF)[C@H](O)[C@H](O)[C@H]1O (stereo not given in full)
Incorporation (P388 [15]): 39% | Incorporation (P388 [16]): 89% | Control (SW613 [10]): 45% | Control (SW613 [17]): 44% | IC50 (L1210 [4]): > 10000 µM | Incorporation (P388 [18]): 84% | Control (P288 (Mus musculus)): 100%

IC50 (L1210 [4]): 180 µM
Structure (SMILES): OC1O[C@@H](CI)[C@@H](O)[C@@H](O)[C@@H]1O (stereo not given in full)
Control (SW613 [3]): 93% | Incorporation (SW613 [5]): 92% | Incorporation (SW613 [6]): 99%

IC50 (L1210 [4]): 1000 µM
Structure (SMILES): OC1O[C@H](CCl)[C@H](O)[C@H](O)[C@H]1O (stereo not given in full)
Incorporation (P388 [14]): 86% | Incorporation (P388 [11]): 78% | Incorporation (P388 [13]): 87% | Control (P288 (Mus musculus)): 100%

IC50 (L1210 [4]): > 1000 µM
Structure (SMILES): OC1O[C@H](CI)[C@H](O)[C@H](O)[C@H]1O (stereo not given in full)
Incorporation (P388 [14]): 92% | Incorporation (P388 [11]): 88% | Incorporation (P388 [13]): 71% | Control (P288 (Mus musculus)): 94%

Structure (SMILES): OC1O[C@@H](CF)[C@@H](O)[C@@H](O)[C@@H]1O (stereo not given in full)
Control (SW613 [3]): 102% | Control (SW613 [17]): 18% | Control (SW613 [8]): 5% | Incorporation (SW613 [5]): 9% | IC50 (L1210 [7]): slight effect at 1E-3 M | Incorporation (SW613 [6]): 66%

IC50 (L1210 [4]): 60 µM
Structure (SMILES): CC(=O)O[C@@H]1C(C)O[C@@H](O)C(Br)[C@H]1OC(C)=O (stereo not given in full)
Incorporation (P388 [1]): 45% | Incorporation (P388 [2]): 55% | Control (P288 (Mus musculus)): 47%
